The source made the active and inactive calls.
Key:
P388 = assay: Cytotoxicity against mouse P388 cells assessed as reduction in cell viability at 0.78 to 100 uM after 4 days by MTT assay; assay type: functional, cell-based
Outline: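 P388 cells kept in RPMI 1640 with 10% FBS and penicillin/streptomycin, 37 °C, 5% CO2. Compounds added from DMSO or methanol solutions to 1 × 10^5 cells/mL suspension at final 100 to 0.78 μM (twofold series); 4 days exposure. MTT (1 mg/mL) added 4 h, pellet dissolved in DMSO, absorbance read at 570 nm.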

Bacillus subtilis = assay: Antimicrobial activity against Bacillus subtilis at 1.25 to 10 ug/disc after 1 to 2 days by disc diffusion method; assay type: functional, organism-based
Outline: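 Bacillus subtilis precultured in LB broth; 1 mL broth added directly to 20 mL LB agar. Paper disks (6 mm) loaded at 10, 5, 2.5 and 1.25 μg/disk placed on plates; incubation at 37 °C for 1 to 2 days; read-out was presence of inhibition rings around disks.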

Saccharomyces cerevisiae = assay: Antimicrobial activity against Saccharomyces cerevisiae at 1.25 to 10 ug/disc after 1 to 2 days by disc diffusion method; assay type: functional, organism-based
Outline: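 Saccharomyces cerevisiae precultured in LB broth; 1 mL added to 20 mL agar (5.0% glucose, 0.5% peptone, 0.2% yeast extract, 0.4% K2HPO4, 0.2% KH2PO4, 0.02% MgSO4·7H2O, pH 5.6). Disks (6 mm) at 10, 5, 2.5, 1.25 μg/disk; 37 °C, 1 to 2 days; inhibition rings checked.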

Candida albicans = assay: Antimicrobial activity against Candida albicans at 1.25 to 10 ug/disc after 1 to 2 days by disc diffusion method; assay type: functional, organism-based
Outline: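 Candida albicans precultured in LB broth; 1 mL broth seeded directly into 20 mL agar of 4.0% glucose, 1.0% peptone, pH 5.7. 6 mm paper disks at 10, 5, 2.5, 1.25 μg/disk; plates held at 37 °C for 1 to 2 days and scored for inhibition rings.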

Measured: Activity

CC1=C\C=C\[C@H]2[C@H](O)[C@@H](C)CN2C(=O)CC(=O)/C=C/C(C)=C/C=C/[C@@H](O)[C@H](O)[C@H](O)C(=O)/C=C\C=C\1
inactive: all assays above

CC1=C\[C@H]2[C@@H]3[C@@H](O)[C@H](O)[C@H](O)C(=O)[C@@H]3C=C[C@@H]2/C(C)=C/C=C/C=C/[C@@H](C)CNC(=O)CC(=O)\C=C\1
inactive: all assays above

CC1=C\C=C\[C@H]2[C@H](O)[C@@H](C)CN2C(=O)CC(=O)/C=C/C(C)=C/C=C/C[C@H](O)[C@H](O)C(=O)/C=C\C=C\1
inactive: all assays above
